# Screens from PubChem.
# TAAR1 agonist – human TAAR1 agonism. Q96RJ0. CHO RD-HGA16 TAAR1, Fluo-8 calcium fluorescence; vehicle wells 0%, saturating PEA agonist 100%. activation, % at 3 µM. 360,000 compounds, 0.99% hits. AID 624467;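 active = activation above the mean activation of all test compounds in the run plus 3 SD, cut at about 38% in these data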
# Target sequence (Q96RJ0 whole entry, looked up): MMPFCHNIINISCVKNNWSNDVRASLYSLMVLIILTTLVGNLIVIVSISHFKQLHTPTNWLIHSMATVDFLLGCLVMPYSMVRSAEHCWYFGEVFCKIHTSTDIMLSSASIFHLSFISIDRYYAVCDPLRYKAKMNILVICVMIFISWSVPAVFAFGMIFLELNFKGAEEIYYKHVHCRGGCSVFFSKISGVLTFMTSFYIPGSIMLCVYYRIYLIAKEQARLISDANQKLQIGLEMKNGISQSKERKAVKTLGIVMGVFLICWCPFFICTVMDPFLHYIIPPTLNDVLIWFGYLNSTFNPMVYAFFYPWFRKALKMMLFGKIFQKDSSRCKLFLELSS
#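 Signal – calcium-sensitive Fluo-8 signal, excitation 470-495, emission 515-575 nm · System – RD-HGA16 (CHO) cells co-expressing Gα16 and hTAAR1 · Incubation – 17-24 h seeding, 75 min 37 °C dye, 30 min RT · Compound dosing – 3 µM single concentration · Repeats – no replicates (n 1)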
# GPR7 antagonist – antagonists of human GPR7 (neuropeptides B/W receptor 1). GPR7-expressing cells, fluorescence antagonist assay. 290,000 compounds, 1.1% hits. inhibition, % at 4.4 µM. P48145. AID 1861; in the data active = inhibition above about 16%, passing the limit was not always enough;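 also: cells stimulated with the agonist NPW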
# Target sequence (P48145 whole entry, looked up): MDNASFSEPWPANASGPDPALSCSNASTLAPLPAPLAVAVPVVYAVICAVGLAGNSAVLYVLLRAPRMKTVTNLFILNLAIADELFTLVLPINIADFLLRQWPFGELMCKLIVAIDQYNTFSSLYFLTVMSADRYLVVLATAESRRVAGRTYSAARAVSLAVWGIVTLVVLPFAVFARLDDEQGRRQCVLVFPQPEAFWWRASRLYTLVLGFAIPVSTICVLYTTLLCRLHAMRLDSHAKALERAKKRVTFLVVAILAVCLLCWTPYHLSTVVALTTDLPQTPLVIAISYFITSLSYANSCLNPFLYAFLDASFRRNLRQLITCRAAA
# DAGLB inhibitor – diacylglycerol lipase beta (human) inhibition | Q8NCG7 | HEK293T DAGLB membrane lysate, EnzChek fluorogenic substrate | inhibition, % at 5.17 µM | 340,000 compounds, 0.059% hits | AID 504411; in the data active = inhibition above about 34%
# MPTP block – permeability transition pore inhibition. inhibition, % at 10 µM. 360,000 compounds, 1.4% hits. isolated mouse mitochondria, Ca2+ swelling absorbance, 30 min;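 active = inhibition of 50% or more, scaled per plate between neutral and stimulator controls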
# TAAR1 antag – human TAAR1 antagonism. CHO RD-HGA16 TAAR1, Fluo-8 calcium fluorescence, antagonist. 360,000 compounds, 1.5% hits. Q96RJ0. inhibition, % at 3 µM;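 active = inhibition above a per-plate cutoff, the mean inhibition of test compounds on that plate plus 3 SD, cut at about 49% in these data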
#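 test system = CHO RD-HGA16 cells bearing hTAAR1 | replication = singlicate | controls = DMSO-only wells and EC80 β-PEA-stimulated wells | reagent = EC80 β-phenethylamine stimulus | read-out basis = percent inhibition of PEA-evoked calcium signal, max/basal emission ratio | schedule = seeding 17-24 h prior, 75-min 37 °C, 30-min RT dye loading | signal = kinetic Fluo-8 calcium fluorescence measurement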
# Rh123 counter – membrane potential counter-screen of mitochondrial pore inhibitors | AID 624504 | isolated mitochondria, Rhodamine 123 fluorescence | inhibition, % at 10 µM | 5,000 compounds, 78% hits | shares compounds with MPTP block; in the data active = inhibition above about 22%
# MPTP abs DR – MPTP inhibition, dose response swelling confirmation | shares compounds with MPTP block | isolated mitochondria swelling, absorbance | IC50, µM | 780 compounds, 58% hits | AID 651561; in the data active = IC50 below about 20 µM
# MPTP cs DR – MPTP inhibitor counter-screen activity, dose response | shares compounds with MPTP block | isolated mitochondria counterscreen, fluorescence read-out | IC50, µM | 780 compounds, 49% hits; in the data active = IC50 below about 80 µM
# A number is an active result; – = inactive; · = no result given. An excerpt weighted towards active compounds, which were near 4% of everything screened.
SMILES,TAAR1 agonist,GPR7 antagonist,DAGLB inhibitor,MPTP block,TAAR1 antag,Rh123 counter,others
COc1cc(OC)cc(C(=O)NNC(=O)c2ccc3ccccc3n2)c1,–,·,–,–,–,·,
COc1cc(OC)cc(C(=O)NC(C(=O)NNC(=O)CN(C)S(=O)(=O)c2ccc(C)cc2)C(C)C)c1 (centres undefined),–,·,–,–,–,·,
CC(C)(C)c1ccc(C(=O)NCCCN2CCN(CCCNC(=O)c3ccc(C(C)(C)C)cc3)CC2)cc1,–,–,–,87.1,–,85.8,
COCCn1c(SCc2csc(-c3ccccc3)n2)nc2ccccc21,–,–,–,70,–,41,
O=C(C[C@H]1C/C=C/CC[C@H](Cc2ccc(F)cc2)C(=O)O[C@H](c2ccccc2)CNC1=O)NCCO,–,·,–,–,–,·,
CC1Sc2ccc(S(=O)(=O)N3CCC(C(=O)Nc4cccc(Cl)c4)CC3)cc2NC1=O (centres undefined),–,–,–,78,49,85,
COC(=O)c1ccc(COc2ccccc2/C=C(\C#N)C(=O)Nc2ccc(C)cc2)cc1,–,–,–,–,–,·,
CCOC(=O)c1csc(NC(=O)Nc2cccc(Cl)c2)n1,–,–,–,97,–,84,
C[C@H](CO)NC(=O)c1[nH]cnc1C(=O)Nc1ccc(CNC(=O)OC(C)(C)C)cc1,–,·,–,–,–,·,
Cc1ccc(NC(=S)NC(=O)c2ccc(F)cc2)cc1S(=O)(=O)Nc1cccc(Cl)c1,–,–,–,–,–,·,
COc1cccc(CNC(=O)[C@H]2CCCN2C(=O)[C@H]2CCCN2C(=O)c2ccc(Cl)cc2)c1,–,·,·,·,–,·,
COc1ccc2nc(C)cc(Nc3ccc(N4CCN(C)CC4)cc3)c2c1,–,–,–,–,–,·,
COc1cccc(C(=O)N2CCC2(C)C(=O)NC(C)C)c1 (centres undefined),–,·,·,–,–,·,
CCCCCCCCN1C(=O)[C@@H](CC(=O)NCc2ccc(OC)c(OC)c2)C[C@@]2(C(=O)OC)C1=C[C@H](C(C)(C)C)O[C@@H]2C,–,·,·,·,–,·,
CCn1c(=O)c(C(=O)Nc2ccccc2)c(O)c2ccccc21,–,–,–,–,–,·,
C1C2CC3C1C3C2=NN=C1C2CC3C(C2)C13,–,·,·,–,–,·,
CC12CCC(=O)C=C1CCC1C2CCC2(C)C(c3csc(N)n3)CCC12 (centres undefined),–,·,–,87,51,92,
NC(N)=NCCCC(NC(=O)c1ccccc1)C(=O)Nc1ccc2ccccc2c1 (centres undefined),–,·,–,81,–,–,MPTP abs DR=8.7;MPTP cs DR=–
CCC1CN(C(=O)N2CCC(C(=O)NCc3ccccc3OC)CC2)c2ccccc2O1 (centres undefined),–,–,–,–,–,·,
O=C1Cc2ccccc2Sc2cc(OCCCN3CCCCC3)ccc21,–,–,–,71,–,–,MPTP abs DR=9.9;MPTP cs DR=–
CC1=C(c2ccccc2)CCC1=O,–,·,–,–,–,·,
Cc1noc(C)c1C(=O)N1CCC1(C)C(=O)NS(=O)(=O)c1cccc(OC(F)F)c1 (centres undefined),–,·,·,–,–,·,
CCCn1c(=O)[nH]c(=O)c2c1nc(-c1ccccc1OC(F)F)n2CCOC,–,–,–,–,–,·,
N=C1/C(=C\c2ccc(-c3cccc(Cl)c3)o2)C(=O)N=C2SC=C(c3ccccc3)N12,–,–,–,–,–,·,
COc1ccc(CC(=O)NCc2nnc(SCc3ccc([N+](=O)[O-])cc3)n2C)cc1,–,–,–,–,–,·,
SMILES,TAAR1 agonist,GPR7 antagonist,DAGLB inhibitor,MPTP block,TAAR1 antag,Rh123 counter,others
O=C1c2cccc(OCc3ccc(F)cc3)c2CCN1Cc1ccc(F)cc1,–,–,–,79,–,83,
COCCNc1ncnc2c1ncn2[C@H]1CN(Cc2ccncc2)C[C@@H](CO)O1,–,·,·,–,–,·,
C/C(=N\NC(=O)c1ccc(O)cc1)c1ccc(N2CCOCC2)cc1,–,–,–,–,–,·,
COc1cc(CNc2ccc(O)cc2)cc(Br)c1OCc1ccccc1,–,–,–,–,–,·,
COc1ccc(-c2[nH]c(-c3ccc(SC)cc3)nc2SCC(=O)Nc2nccs2)cc1,–,–,–,68,–,49,
Cc1ccc(C)c(S(=O)(=O)C(C#N)c2nc3ccccc3nc2N2CC(C)OC(C)C2)c1 (centres undefined),–,–,–,78,–,76,
COc1ccc(/C=N/Nc2cc(N3CCCC3)nc(N3CCCC3)n2)cc1,–,–,–,77,–,82,
Cc1ccc(C2c3c(n[nH]c3C)C(=O)N2c2ccccc2)cc1 (centres undefined),–,·,·,·,–,·,
Cc1ccc(C(C)C)c(OCC(=O)Nc2ccc3c(c2)nc(CCN2CCCCC2)n3C)c1,–,–,–,73,–,–,MPTP abs DR=6.1;MPTP cs DR=75
O=C(NCCc1cn2ccccc2n1)c1cc(COc2ccc3ncccc3c2)on1,–,–,–,101.5,86.7,92.4,
O=C(/C(=C/c1ccc(Cl)cc1)c1nc2ccccc2[nH]1)c1cccs1,·,24.9,–,65.5,·,75.4,
COC(=O)C1=C(C)N(Cc2ccccc2)C(=S)NC1c1ccc(Cl)cc1 (centres undefined),–,·,·,·,–,·,
O=C(CC1SC(=Nc2ccc(OC(F)F)cc2)N(CCC2=CCCCC2)C1=O)Nc1ccccc1F (centres undefined),–,–,–,96,–,72,
O=C(NCCc1cn2ccsc2n1)C1CCCCC1,–,–,–,–,–,·,
COC(=O)c1cc2c(c3c4cc(C#N)ccc4n(S(=O)(=O)c4ccc(C)cc4)c13)C(=O)N(C)C2,–,·,·,·,–,·,
N#C/C(=N\Nc1ccc(Cl)cc1)C(=O)c1ccccc1,–,–,–,96,–,83,
O=C(Nc1ccc(Cl)c(Cl)c1)Nc1ccccc1NS(=O)(=O)c1cccs1,–,–,–,87,–,92,
C=CCNCCOc1ccc(C(C)(C)c2ccccc2)cc1,–,–,–,78,–,–,MPTP abs DR=15;MPTP cs DR=–
C=CCNc1cccc2c1S(=O)(=O)N[C@@H](C)CO2,–,·,·,·,–,·,
O=C(CCSc1ccc(Cl)c(Cl)c1)NC12CC3CC(CC(C3)C1)C2,–,–,–,52,–,45,
CSc1ccccc1OCc1cc(C(=O)N2CCC(c3ccncc3)CC2)no1,–,–,–,59.8,–,91.2,
O=C1NC(=Nc2ccccc2Cl)S/C1=C\c1cccc([N+](=O)[O-])c1,–,–,–,–,–,·,
CC(=O)c1cccc(NS(=O)(=O)c2ccc(-c3cnc(C4CC4)o3)cc2)c1,–,–,–,94,–,94,
CCN(CC)S(=O)(=O)c1cc(C)ccc1NC(=S)Nc1cccnc1,–,–,–,53,–,88,
